Results published in ChEMBL document CHEMBL4382221, “First-in-class DAPK1/CSF1R dual inhibitors: Discovery of 3,5-dimethoxy-N-(4-(4-methoxyphenoxy)-2-((6-morpholinopyridin-3-yl)amino)pyrimidin-5-yl)benzamide as a potential anti-tauopathies agent” (Eur J Med Chem, 2019).
Activity calls are given as the source filed them. The calls are words filed in the database; no cut-off is given here.

Tests used:
[1] = target: T1, Death-associated protein kinase 1 (Homo sapiens, UniProt P53355); test: Inhibition of human DAPK1 (1 to 363 residues) at 10 uM using KKLNRTLSFAEPG as substrate after 120 mins in presence of 10 uM [gamma-33P]-ATP by filtration method relative to control
Method in brief: (§1)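 Radiometric HotSpot assay measuring substrate phosphorylation directly, with 10 μM ATP. Single-dose screen at 10 μM in duplicate, reported as mean % inhibition from two independent experiments.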
Target sequence in this assay (P53355 whole entry, looked up, the tested form may be a part): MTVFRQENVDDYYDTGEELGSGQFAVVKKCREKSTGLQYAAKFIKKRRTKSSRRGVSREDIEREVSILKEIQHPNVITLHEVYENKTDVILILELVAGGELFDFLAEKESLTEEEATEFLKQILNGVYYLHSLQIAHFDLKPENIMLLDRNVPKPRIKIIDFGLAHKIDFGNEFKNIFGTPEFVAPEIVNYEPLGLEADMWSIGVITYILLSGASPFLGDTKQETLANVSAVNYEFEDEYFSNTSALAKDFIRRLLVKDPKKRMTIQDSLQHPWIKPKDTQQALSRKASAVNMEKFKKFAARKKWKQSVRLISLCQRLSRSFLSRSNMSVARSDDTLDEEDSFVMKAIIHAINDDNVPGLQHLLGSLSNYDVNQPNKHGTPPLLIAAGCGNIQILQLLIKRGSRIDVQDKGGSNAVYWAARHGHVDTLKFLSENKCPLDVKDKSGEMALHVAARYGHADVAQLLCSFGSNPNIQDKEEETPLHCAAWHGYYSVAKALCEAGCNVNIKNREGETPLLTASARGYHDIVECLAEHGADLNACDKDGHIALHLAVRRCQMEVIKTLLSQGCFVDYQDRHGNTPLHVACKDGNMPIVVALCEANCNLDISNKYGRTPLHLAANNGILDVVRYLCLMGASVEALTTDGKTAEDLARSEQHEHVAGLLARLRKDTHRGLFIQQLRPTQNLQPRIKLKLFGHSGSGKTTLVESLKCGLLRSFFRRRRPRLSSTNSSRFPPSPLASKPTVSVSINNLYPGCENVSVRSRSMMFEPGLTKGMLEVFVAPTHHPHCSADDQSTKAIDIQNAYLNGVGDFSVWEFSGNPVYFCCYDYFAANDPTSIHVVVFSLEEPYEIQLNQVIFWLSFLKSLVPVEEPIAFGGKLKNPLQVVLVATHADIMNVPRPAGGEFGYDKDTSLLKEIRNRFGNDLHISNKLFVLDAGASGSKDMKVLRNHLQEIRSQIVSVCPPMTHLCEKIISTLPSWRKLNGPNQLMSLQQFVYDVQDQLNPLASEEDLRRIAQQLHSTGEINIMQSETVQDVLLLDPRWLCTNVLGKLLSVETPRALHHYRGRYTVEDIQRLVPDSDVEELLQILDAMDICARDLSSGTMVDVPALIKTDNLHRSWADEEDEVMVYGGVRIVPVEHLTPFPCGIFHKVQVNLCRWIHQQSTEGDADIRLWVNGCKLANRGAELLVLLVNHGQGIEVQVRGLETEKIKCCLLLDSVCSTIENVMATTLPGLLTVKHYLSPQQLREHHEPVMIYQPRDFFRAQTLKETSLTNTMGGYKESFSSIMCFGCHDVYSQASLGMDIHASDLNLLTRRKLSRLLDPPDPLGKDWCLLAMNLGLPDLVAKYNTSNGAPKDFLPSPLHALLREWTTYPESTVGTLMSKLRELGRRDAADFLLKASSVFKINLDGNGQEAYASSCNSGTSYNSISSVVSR

[2] = target: T2, Macrophage colony-stimulating factor 1 receptor (Homo sapiens, UniProt P07333); test: Inhibition of human CSF1R at 10 uM using poly[Glu:Tyr] (4:1) as substrate after 120 mins in presence of 10 uM [gamma-33P]-ATP by filtration method relative to control; method in brief: as §1
T2 sequence (P07333 whole entry): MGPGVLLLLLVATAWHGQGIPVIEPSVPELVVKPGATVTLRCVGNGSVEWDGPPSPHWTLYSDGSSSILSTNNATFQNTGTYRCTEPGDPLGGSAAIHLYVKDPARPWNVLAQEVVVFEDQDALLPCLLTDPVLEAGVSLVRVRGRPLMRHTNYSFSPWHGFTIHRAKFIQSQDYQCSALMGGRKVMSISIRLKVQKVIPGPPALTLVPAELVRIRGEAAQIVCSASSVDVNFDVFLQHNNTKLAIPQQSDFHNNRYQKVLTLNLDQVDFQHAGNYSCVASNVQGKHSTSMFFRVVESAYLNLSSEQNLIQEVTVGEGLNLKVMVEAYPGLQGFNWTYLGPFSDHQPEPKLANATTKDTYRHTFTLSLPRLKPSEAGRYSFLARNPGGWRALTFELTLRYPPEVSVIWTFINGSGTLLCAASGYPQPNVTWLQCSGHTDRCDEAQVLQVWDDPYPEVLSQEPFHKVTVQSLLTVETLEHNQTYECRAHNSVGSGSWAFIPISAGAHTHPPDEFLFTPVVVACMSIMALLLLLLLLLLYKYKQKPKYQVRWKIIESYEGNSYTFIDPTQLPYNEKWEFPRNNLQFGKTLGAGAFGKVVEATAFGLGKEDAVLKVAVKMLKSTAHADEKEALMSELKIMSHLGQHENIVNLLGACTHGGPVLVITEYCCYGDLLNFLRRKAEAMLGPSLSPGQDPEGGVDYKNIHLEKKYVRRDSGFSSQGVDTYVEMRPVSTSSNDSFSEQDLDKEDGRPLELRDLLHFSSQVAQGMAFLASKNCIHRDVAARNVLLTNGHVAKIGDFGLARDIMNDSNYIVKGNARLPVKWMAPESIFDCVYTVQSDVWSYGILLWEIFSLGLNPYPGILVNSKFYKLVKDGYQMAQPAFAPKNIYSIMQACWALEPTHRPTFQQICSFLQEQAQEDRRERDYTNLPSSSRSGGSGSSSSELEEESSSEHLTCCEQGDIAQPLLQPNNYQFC

[3] = Effective permeability of the compound at 50 uM after 4 hrs by PAMPA; assay type: ADME; settings: read-out: Peff
Method in brief: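 Parallel artificial membrane permeability assay across a BBB-PAMPA lipid membrane, reporting effective permeability (Pe) in 10^-6 cm/sec. […] Pe above 0.4 was taken as highly permeable, and above 10 as highly CNS bioavailable.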

[4] = target: T1, Death-associated protein kinase 1; test: Inhibition of human DAPK1 (1 to 363 residues) using KKLNRTLSFAEPG as substrate after 120 mins in presence of 10 uM [gamma-33P]-ATP by filtration method
Method in brief: (§2)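 Radiometric HotSpot assay with direct measurement of phosphorylated substrate at 10 μM ATP. IC50 was taken from a duplicate 10-dose series, 3-fold dilutions starting at 20 μM, reported as mean.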
Target sequence in this assay (P53355 whole entry, the tested form may be a part): as the sequence (P53355 whole entry, looked up, the tested form may be a part) above

[5] = target: T2, Macrophage colony-stimulating factor 1 receptor; test: Inhibition of human CSF1R using poly[Glu:Tyr] (4:1) as substrate after 120 mins in presence of 10 uM [gamma-33P]-ATP by filtration method; method in brief: as §2
[6] = target: T1, Death-associated protein kinase 1; test: Inhibition of DAPK1 in HEK293 tau-BiFC cells assessed as reduction in forskolin-induced tau aggregation at 50 uM after 48 hrs by Hoechst staining based HCS analysis; assay type: cell-based
Method in brief: (§3)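 HEK293 cells expressing tau-BiFC were exposed to compounds at 50, 10 and 1 μM with forskolin (30 μM) as the tau aggregation activator for 48 h. BiFC fluorescence intensity was quantified as the read-out. Data are mean ± SD.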
Target sequence in this assay (P53355 whole entry, looked up, the tested form may be a part): as above

[7] = target: T1, Death-associated protein kinase 1; test: Inhibition of human DAPK1 (1 to 363 residues) at 20 uM using KKLNRTLSFAEPG as substrate after 120 mins in presence of 10 uM [gamma-33P]-ATP by filtration method relative to control
Method in brief: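 Radiometric HotSpot kinase assay with 10 μM ATP. Compound tested at a single 20 μM concentration, reported as mean % inhibition from two independent experiments.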
Target sequence in this assay (P53355 whole entry, looked up, the tested form may be a part): as above

[8] = target: T1, Death-associated protein kinase 1; test: Inhibition of DAPK1 in HEK293 tau-BiFC cells assessed as reduction in forskolin-induced tau aggregation at 1 to 50 uM after 48 hrs by Hoechst staining based HCS analysis; assay type: cell-based; method in brief: as §3
Target sequence in this assay (P53355 whole entry, looked up, the tested form may be a part): as above

[9] = target: T1, Death-associated protein kinase 1; test: Inhibition of DAPK1 in HEK293 tau-BiFC cells assessed as reduction in forskolin-induced tau aggregation at 10 uM after 48 hrs by Hoechst staining based HCS analysis; assay type: cell-based; method in brief: as §3
Target sequence in this assay (P53355 whole entry, looked up, the tested form may be a part): as above

| inhibition [2] | IC50 [5] | SMILES | inhibition [1] | Papp at 4 h, 50 µM [3] | IC50 [4] | inhibition [6] | inhibition [7] | inhibition [8] | inhibition [9] |
| --- | --- | --- | --- | --- | --- | --- | --- | --- | --- |
| 28.4% | – | COc1ccc(Oc2nc(Nc3ccc(N4CCCCC4)nc3)ncc2NC(N)=O)cc1 | 31.7% | – | – | – | – | – | – |
| 35.2% | – | COc1ccc(Oc2nc(Nc3ccc(F)cc3)ncc2NC(=O)c2cc(OC)cc(OC)c2)cc1 | 65% | – | 4290 nM | Active | – | – | inactive |

More lines, now with the values behind:

| SMILES | inhibition [2] | IC50 [5] | inhibition [1] | Papp at 4 h, 50 µM [3] | IC50 [4] | inhibition [6] | inhibition [7] | inhibition [8] | inhibition [9] |
| --- | --- | --- | --- | --- | --- | --- | --- | --- | --- |
| CC(=O)[C@H]1CC[C@H]2[C@@H]3CCC4=CC(=O)CC[C@]4(C)[C@H]3CC[C@]12C [PROGESTERONE] | – | – | – | 33.3 ×10⁻⁶ cm/s | – | – | – | – | – |
| COc1ccc(Oc2nc(Nc3ccc(N4CCCCC4)nc3)ncc2NC(=O)c2cc(OC)cc(OC)c2)cc1 | 76% | 1720 nM | 67.3% | – | 2690 nM | Active | – | – | – |
| COc1ccc(Oc2nc(Nc3ccc(N4CCOCC4)cc3)ncc2NC(=O)c2cccc(OC)c2)cc1 | 91.8% | 780 nM | 75.1% | – | 7440 nM | Active | – | – | – |
| COc1ccc(Oc2nc(Nc3ccc(N4CCOCC4)cc3)ncc2NC(=O)c2cccc(C(F)(F)F)c2)cc1 | 74.7% | 4890 nM | – | – | 2610 nM | – | 69.7% | inactive | – |
